In ChEMBL document CHEMBL2331371, “Natural products inspired synthesis of neuroprotective agents against H₂O₂-induced cell death” (Bioorg Med Chem Lett, 2013):
Active and inactive are the calls of the source. The rule behind the calls is not given here.

Columns and labels:
PC-12 [1] = experiment: Effect on Na+/K+ ATPase activity in rat PC12 cells assessed as inorganic phosphate liberation using ATP as substrate at 50 uM after 1 hr by colorimetric analysis; type: cell-based
Procedure, shortened: (§1)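 Adherent PC12 cells exposed 1 h to 50 µM compound, either alone or together with 100 µM H2O2, then harvested. ATPase assayed in two parallel runs, total and ouabain-insensitive. Inorganic phosphate formed in 30 min quantified colorimetrically; Na+/K+-ATPase activity taken as the difference without versus with ouabain. Triplicate experiments; means ± SEM, Student t-test.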

PC-12 [2] = experiment: Inhibition of H2O2-induced decrease in Na+/K+ ATPase activity in rat PC12 cells assessed as increase in inorganic phosphate liberation using ATP as substrate at 50 uM after 1 hr by colorimetric analysis in presence H2O2; type: cell-based; procedure, shortened: as §1
PC-12 [3] = experiment: Neuroprotective activity against H2O2-induced oxidative stress in rat PC12 cells assessed as increase in cell viability treated for 6 hrs prior to H2O2 addition measured after 18 hrs by Synergy Hybrid H1 reader analysis; type: functional, cell-based
Procedure, shortened: (§2)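 PC12 cells pretreated 6 h with compound at 0.1, 1, 10, 50, 100 or 150 µM, then challenged with 100 µM H2O2 for a further 18 h. Untreated cells served as 100% survival. Cells harvested for viability assay. Triplicates with three separate culture batches; means ± SEM, Student t-test, p<0.05.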

PC-12 [4] = experiment: Neuroprotective activity against H2O2-induced oxidative stress in rat PC12 cells assessed as increase in cell viability at 0.1 to 10 uM treated for 6 hrs prior to H2O2 addition measured after 18 hrs by Synergy Hybrid H1 reader analysis; type: functional, cell-based; procedure, shortened: as §2
PC-12 [5] = experiment: Neuroprotective activity against H2O2-induced oxidative stress in rat PC12 cells assessed as increase in cell viability at 0.1 to 150 uM treated for 6 hrs prior to H2O2 addition measured after 18 hrs by Synergy Hybrid H1 reader analysis; type: functional, cell-based
Procedure, shortened: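 PC12 cells pretreated 6 h with test agent (0.1, 1, 10, 50, 100, 150 µM), then 100 µM H₂O₂ added for a further 18 h. Untreated cells set as 100% survival; H₂O₂-only cells as injury control. Cells then harvested for viability assay. Triplicate runs over three separate culture batches; means ± SEM, Student t-test, p < 0.05.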

Row | SMILES | Activity (PC-12 [1]) | inhibition (PC-12 [2]) | Activity (PC-12 [3]) | Activity (PC-12 [4]) | Activity (PC-12 [5])
1 | C[C@]12CCCC[C@@]1(O)OC(=O)C=C2c1ccoc1 | inactive | Active | Dose-dependent effect | – | –
2 | C[C@]12CCCC[C@@]1(O)C(=O)C=C2c1ccoc1 | inactive | – | Dose-dependent effect | Active | –
3 | C[C@]12CCCC[C@@]1(O)C(=O)C[C@H]2c1ccco1 | inactive | Active | Dose-dependent effect | – | –
4 | C[C@]12CCCC[C@@]1(O)C(=O)C=C2c1ccco1 | inactive | Active | – | – | Active
5 | C[C@]12CCCC[C@H]1C(=O)C=C2c1ccoc1 | inactive | Active | Dose-dependent effect | Active | –
6 | C[C@]12CCCC[C@@]1(O)C(=O)CC2c1ccoc1 (single isomer, unassigned) | inactive | – | – | – | Active
